Source: PubChem (several laboratories)
A1 inh – inhibitors of the anti-apoptotic protein A1, read as caspase activation; MEF A1-2A-BIM cells, Caspase-Glo 3/7 luminescence, 3 h; percent of clofoctol response, vehicle zero; caspase activation, % (no concentration beside the values); actives 0.066% (n = 330,000);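 active = over half of replicate activation scores above 10%, or exactly half above 10 with the replicate mean above 10; inconclusive = replicate mean below 10 yet half the replicates above 10; inactive = over half of replicates below 10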
NPR1 activator – GC-A (human) enzyme activation; P16066; HEK293 GC-A cells, cGMP TR-FRET, EC30 ANP; 0% at EC30 ANP, 100% saturating ANP; activation, % at 10 µM; actives 0.14% (n = 370,000); in the data active = activation above about 40%
MT1-MMP act inh – inhibitors of human MT1-MMP activation; P50281; HT1080 RFP-PRO-GFP cells, GFP/RFP ratio fluorescence, overnight; percent of plate control window, DMSO zero; GFP/RFP ratio change, % at 20 µM; actives 0.061% (n = 360,000);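 active = GFP/RFP ratio change of at least 30% with cell ATP level not reduced by more than half and red fluorescence within 50% of control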
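Assay system: RFP-PRO-GFP reporter HT1080 cells; read-out basis: GFP/RFP fluorescence ratio; benchmarks: DMSO wells and RFP-L50D-GFP cells; doses: 20 µM single dose, 1% DMSO; schedule: overnight cell settling, then overnight compound exposure, 37 °C, 5% CO2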
TbMetRS inhib – blocks T. brucei methionyl-tRNA synthetase activity; purified T. brucei MetRS, ATP depletion, Kinase-Glo luminescence; inhibition, % at 11.9 µM; actives 0.4% (n = 360,000);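 active = inhibition above a per-plate cutoff of the control wells' mean inhibition plus 3 SD, cut at about 5.5% in these data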;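 note: 0% = DMSO wells median and 100% = median of wells with control inhibitor compound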
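System: purified T. brucei MetRS enzyme / Detection: Kinase-Glo luciferase luminescence reporting remaining unconsumed ATP / Medium: HEPES buffer with MgCl2, KCl, DTT, spermine, BSA, pyrophosphatase / Replication: singlicate, one well per compound / Evaluation: percent inhibition relative to median high and low control wells / Schedule: 2 h aminoacylation at 25 °C after 15 min preincubation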
SKN-1 inh – blocks SKN-1 activity in C. elegans | AID 624304 | C. elegans VP596 Pgst-4::GFP/RFP ratio, acrylamide-induced, 24 h | actives 0.49% (n = 360,000) | inhibition, % at 21.8 µM;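 active = interference check ratio from 0.5 to 1.5 plus GFP to RFP signal ratio inhibition reaching or exceeding a fixed threshold, cut at about 30% in these data, passing the limit was not always enough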
NPR2 activator – GC-B (human) receptor activation; P20594; HEK293-GC-B cells, CNP EC30, cGMP TR-FRET; 0% at EC30 CNP, 100% saturating CNP; activation, % at 10 µM; actives 0.11% (n = 370,000); AID 1920062;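 active = activation at 10 µM reaching about 35% in either raw or pattern-adjusted values, limit read from the data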
The depositor's hits bear a star; ? = inconclusive; / = no result given. Only some compounds are listed: those with a hit (about 1.1% of all), similar ones and a draw of the others.

SMILES	A1 inh	NPR1 activator	MT1-MMP act inh	TbMetRS inhib	SKN-1 inh	NPR2 activator
CC[n+]1ccccc1/C=C/c1ccc(N(C)C)cc1	/	-38	-85	-1	41*	-17
Clc1ccc(-n2nnc(-c3cccnc3)n2)cc1Cl	-2	-4	-2	0	59*	-9
COC(=O)[C@H]1C[C@@]2(C)c3ccccc3N(S(=O)(=O)c3ccccc3)[C@H]2N1	/	2	/	/	/	7
O=C(CCN1CCCC1)c1cccs1	0	50*	-2	0	24	0
CCc1ccc(NC(=O)c2cc(-c3ccco3)on2)cc1	0	5	0	0	45*	8
CCC(C)N(C(=O)CN1C(=O)C2CCCCN2C(=O)c2ccccc21)C(C)CC (stereo not drawn)	/	-1	/	/	/	2
CCCCCc1ccc(NC(=O)OCCCN2CCC3(CCC(c4ccccc4)CC3)C2=O)cc1 (stereo not drawn)	/	-3	/	/	/	-7
CCOc1ccccc1NC(=O)c1ccc(OCC)c([N+](=O)[O-])c1	1	0	8	-1	-3	-7
Cc1ccc(C)c(N(C)C(=O)c2cc3c(=O)[nH]c4ccc(C)cc4c3s2)c1	1	35	-5	0	4	37*
NC(N)=NN=Cc1ccnc2ccccc12	/	-1	1	-1	5	-1
CCCCCCCCOc1ccc(C2OC34CCCCC3C(C#N)(C#N)C2(C#N)C(=N)O4)cc1 (stereo not drawn)	1	/	-34	-1	47*	/
C=CCNC(=S)Nc1c(C(=O)OC)[nH]c2cc(OC)ccc12	0	20	0	0	8	36*
c1ccc(-n2nc3c(ccc4cnnc43)[nH]2)cc1	0	10	1	-2	31*	-6
CCOC(=O)C1=C(COC(=O)Cc2c(F)cccc2Cl)NC(=O)NC1C (stereo not drawn)	1	29	5	0	-6	36*
O=C(CSc1nc2ccccc2[nH]1)NC1CCCC1	0	2	1	1	-5	-2
O=C(c1ccc(Cl)cc1)c1cc([N+](=O)[O-])ccc1N1CCOCC1	1	-19	6	2	67*	-5
COC(=O)C1CN(Cc2cn(Cc3ccc(OC)cc3)nn2)CCS(=O)(=O)N1Cc1ccc(F)cc1 (stereo not drawn)	/	-3	/	/	/	-1
Cc1ccccc1CNC(=O)c1ccc2sc([C@H]3C[C@H](O)[C@@H](CO)O3)nc2c1	/	1	2	0	39*	-2
COc1ccccc1NS(=O)(=O)c1cc([N+](=O)[O-])ccc1N/N=C/c1c[nH]c2ccccc12	-1	-4	-75	0	40*	-10
CCN(CC)CCCNC(=O)c1oc(=O)c2ccccc2c1-c1ccc(C)cc1	/	-26	/	/	/	-22
CC(=O)NCCNc1nc2c(-c3cccc(C(F)(F)F)c3)nnn2c2ccccc12	1	8	-2	0	11	5
Cc1ccc(-c2cc(-c3nnc(SCC(=O)N4CCOCC4)n3N)[nH]n2)cc1	/	1	/	/	/	-2
CCN1CCCC1Cn1cnc2c([nH]c3cccc(Cl)c32)c1=O (stereo not drawn)	0	21	6	-1	-19	-1
Cc1ccc2nc(-c3ccc(SCC(=O)Nc4nnc(C)s4)nc3)[nH]c2c1	0	5	4	4	5	9
O=C(COc1ccccc1[N+](=O)[O-])Nc1ccc2oc(=O)ccc2c1	?	1	-1	0	-7	1
SMILES	A1 inh	NPR1 activator	MT1-MMP act inh	TbMetRS inhib	SKN-1 inh	NPR2 activator
Cc1ccc(Nc2c(-c3ccccc3)nc3cnccn23)cc1	-1	49*	10	0	7	33
Cn1c(=O)c2c(-c3ccccc3)n(-c3ccc(N)cc3)cc2n(C)c1=O	/	0	-4	1	49*	0
COC(=O)[C@]1(CNC(=O)Nc2ccc(C)c(Cl)c2)CC(=O)N(C)[C@@H]1c1ccccc1	/	4	/	/	/	3
CN(C)c1ccc(C(=O)/C=C/c2ccccc2)cc1	-3	-1	0	3	43*	-5
O=C(NCc1nc2ccccc2[nH]1)C1=C[C@@H](c2ccccc2)C[C@@H](OCCCCO)O1	1	0	-1	70*	-2	-1
O=C(COc1ccc(/C=N/NC(=O)c2cc3ccccc3o2)cc1Br)Nc1ccccc1	27*	2	-54	0	11	-2
